Reference: ChEMBL document CHEMBL1146946, “Synthesis of novel benzofuran isoxazolines as protein tyrosine phosphatase 1B inhibitors” (Bioorg Med Chem Lett, 2006)

Assays:
[1] = target: T1, Tyrosine-protein phosphatase non-receptor type 1 (Homo sapiens) (UniProt P18031); assay: Inhibition of PTP1B at 100 uM
T1 sequence (whole entry): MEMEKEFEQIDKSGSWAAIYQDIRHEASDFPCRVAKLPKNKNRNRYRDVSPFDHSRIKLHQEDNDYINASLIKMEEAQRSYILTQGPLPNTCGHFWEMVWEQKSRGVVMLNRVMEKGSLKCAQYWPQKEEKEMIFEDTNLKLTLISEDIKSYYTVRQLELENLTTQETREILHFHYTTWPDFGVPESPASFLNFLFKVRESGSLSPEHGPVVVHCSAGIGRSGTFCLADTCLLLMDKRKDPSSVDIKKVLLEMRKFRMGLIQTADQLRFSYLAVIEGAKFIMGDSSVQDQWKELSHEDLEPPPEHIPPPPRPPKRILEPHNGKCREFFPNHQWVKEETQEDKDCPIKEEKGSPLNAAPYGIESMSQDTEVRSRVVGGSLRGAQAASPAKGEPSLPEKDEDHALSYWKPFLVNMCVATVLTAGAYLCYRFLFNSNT
In short: (§1)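 Test compound preincubated 10 min with enzyme in the reaction system before residual phosphatase activity was read. Substrate was 10 mM p-nitrophenylphosphate in 50 mM HEPES pH 7.0 with 1 mM each of EDTA and DTT. The reaction was stopped with 0.1 N NaOH and absorbance read at 410 nm. No-enzyme blanks run in parallel corrected for non-enzymic hydrolysis.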

[2] = target: T2, Tyrosine-protein phosphatase non-receptor type 1 (Homo sapiens, UniProt P18031); assay: Inhibition of PTP1B; in short: as §1
T2 sequence (P18031 whole entry): T1 sequence (whole entry)

[3] = test system: Rattus norvegicus; assay: Antihyperglycemic activity in Streptozotocin-induced diabetic rat at 100 mg/kg; type: functional

`COc1ccc(C2CC(c3cc(OC)c4occc4c3OC)=NO2)cc1` (stereo unspecified) gave an inhibition [1] of 79.6%, an IC50 [2] of 81 µM and a Ki [2] of 32 µM.

`COC(=O)C1C(c2ccc3occc3c2OC)=NOC1c1ccccc1` (stereo unspecified) was tested, and the inhibition [1] was 18.5%, the IC50 [2] was 199 µM and the Ki [2] was 72.5 µM.

`COc1c(C2=NOC(c3ccccc3)C2)cc(OC)c2occc12` (stereo unspecified) gave an inhibition [1] of 80.4%, an IC50 [2] of 76 µM and a Ki [2] of 30 µM.

`COc1c(C2=NOC(n3ccnc3)C2)ccc2occc12` (stereo unspecified) was tested, and the inhibition [1] was 14.9%.

`COc1ccc(C2CC(c3ccc4occc4c3OC)=NO2)cc1` (stereo unspecified) showed an inhibition [1] of 49.1%, an IC50 [2] of 150 µM and a Ki [2] of 27.5 µM.

In the case of `COc1c(C2=NOC(c3ccccn3)C2)ccc2occc12` (stereo unspecified), the inhibition [1] is reported as 17.4%.

Work on `COc1c(C2=NOC(c3ccccn3)C2)cc(OC)c2occc12` (stereo unspecified) yielded an inhibition [1] of 18.4%.

For `COc1c(C2=NOC(c3ccncc3)C2)ccc2occc12` (stereo unspecified), the inhibition [1] was 14.7%.

`COc1c(C2=NOC(c3ccccc3)C2)ccc2occc12` (stereo unspecified) showed an inhibition [1] of 22.5%, an IC50 [2] of 227 µM and a Ki [2] of 45 µM.

With `COc1c(-c2ccccc2)oc2c(ccc3occc32)c1=O` [KARANJIN] the inhibition [1] was 15.8% and the inhibition in vivo at 100 mg/kg [3] was 35%.
